Here are results for four molecules from ChEMBL document CHEMBL1795318, “Development of tetrahydroisoquinoline-based hydroxamic acid derivatives: potent histone deacetylase inhibitors with marked in vitro and in vivo antitumor activities” (J Med Chem, 2011).

The source made the active and inactive calls. No cut-off for these calls is given here.

Data set [1] deals with MDA-MB-231. The data set is described as follows: Antitumor activity against human MDA-MB-231 cells xenografted in athymic nude mouse assessed as tumor growth delay at 90 mg/kg, ip qd for 21 days. Type of data set: functional, organism-based. Details: dose 90 mg/kg.
A further data set deals with T1, Histone deacetylase 8 (Homo sapiens, UniProt Q9BY41).
T1 sequence (Q9BY41 whole entry): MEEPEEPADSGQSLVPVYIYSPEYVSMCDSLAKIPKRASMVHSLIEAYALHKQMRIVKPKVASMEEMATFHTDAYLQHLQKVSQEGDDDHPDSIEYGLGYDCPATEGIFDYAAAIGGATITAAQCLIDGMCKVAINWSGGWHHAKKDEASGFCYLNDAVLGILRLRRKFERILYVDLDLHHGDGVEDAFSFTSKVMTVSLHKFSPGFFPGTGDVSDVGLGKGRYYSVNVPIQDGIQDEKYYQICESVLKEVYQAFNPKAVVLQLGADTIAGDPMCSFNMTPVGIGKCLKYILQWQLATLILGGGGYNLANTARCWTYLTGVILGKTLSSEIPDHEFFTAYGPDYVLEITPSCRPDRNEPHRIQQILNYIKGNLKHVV
The data set is described as follows: Inhibition of HDAC8 after 30 mins by fluorescence microplate reader. An outline of the steps:
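HDAC8 mixed with compound at various concentrations, fluorogenic substrate added, 37 °C for 30 min; stopped with developer containing trypsin and TSA. Fluorescence read after 20 min (ex 390/em 460 nm); inhibition relative to control wells, IC50 by regression of concentration/inhibition data; mean ± SD of at least three determinations.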

The next data set has as its system K562. The data set is described as follows: Cytotoxicity against human K562 cells after 48 hrs by MTT assay. Format: functional, cell-based. The conditions noted are these: K562, 48 h.
Data set [2] deals with MDA-MB-231. The data set is described as follows: Cell cycle arrest in human MDA-MB-231 cells assessed as accumulation at G2 phase at 2 to 5 uM after 48 hrs by flow cytometry analysis. Format: functional, cell-based. A general note: In flow cytometry, cells or beads pass a laser one at a time.
Data set [3] has as its target T2, Protein deacetylase HDAC6 (Homo sapiens, UniProt Q9UBN7).
T2 sequence (Q9UBN7 whole entry): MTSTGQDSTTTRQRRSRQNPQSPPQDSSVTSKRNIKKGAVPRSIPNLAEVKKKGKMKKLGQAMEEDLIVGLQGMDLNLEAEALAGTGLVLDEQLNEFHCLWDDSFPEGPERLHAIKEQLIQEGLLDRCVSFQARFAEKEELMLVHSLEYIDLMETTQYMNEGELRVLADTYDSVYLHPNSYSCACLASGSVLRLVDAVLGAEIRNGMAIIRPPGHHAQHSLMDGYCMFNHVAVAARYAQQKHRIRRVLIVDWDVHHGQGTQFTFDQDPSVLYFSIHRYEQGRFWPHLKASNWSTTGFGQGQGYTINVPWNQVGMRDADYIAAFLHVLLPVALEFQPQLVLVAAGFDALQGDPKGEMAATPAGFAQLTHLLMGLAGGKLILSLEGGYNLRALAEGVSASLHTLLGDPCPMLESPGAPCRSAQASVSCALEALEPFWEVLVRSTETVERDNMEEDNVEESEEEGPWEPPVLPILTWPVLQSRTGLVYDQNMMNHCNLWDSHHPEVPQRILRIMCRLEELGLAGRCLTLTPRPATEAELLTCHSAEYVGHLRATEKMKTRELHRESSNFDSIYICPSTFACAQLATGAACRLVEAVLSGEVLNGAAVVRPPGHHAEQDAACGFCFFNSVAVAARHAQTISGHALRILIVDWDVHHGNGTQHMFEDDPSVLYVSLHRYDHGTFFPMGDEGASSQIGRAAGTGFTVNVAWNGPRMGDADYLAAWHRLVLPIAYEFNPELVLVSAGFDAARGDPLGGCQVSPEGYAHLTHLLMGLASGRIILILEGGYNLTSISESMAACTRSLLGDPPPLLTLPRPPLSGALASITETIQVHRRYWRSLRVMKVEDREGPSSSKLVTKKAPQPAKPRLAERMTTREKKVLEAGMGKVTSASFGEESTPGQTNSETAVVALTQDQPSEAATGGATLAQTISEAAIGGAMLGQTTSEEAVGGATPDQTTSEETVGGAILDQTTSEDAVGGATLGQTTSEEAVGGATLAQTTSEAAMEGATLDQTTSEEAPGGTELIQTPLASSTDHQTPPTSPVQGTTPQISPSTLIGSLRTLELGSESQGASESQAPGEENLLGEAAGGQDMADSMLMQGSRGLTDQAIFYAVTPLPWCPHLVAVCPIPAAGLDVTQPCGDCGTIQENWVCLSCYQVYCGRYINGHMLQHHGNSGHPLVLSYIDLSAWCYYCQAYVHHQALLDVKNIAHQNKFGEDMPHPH
Put plainly: Inhibition of HDAC6 in human HeLa cell nuclear extract after 30 mins by fluorescence microplate reader.

Data set [4] in a line: Cytotoxicity against human ES2 cells after 48 hrs by MTT assay. The conditions noted are these: ES-2, 48 h. Format: functional, cell-based.
For another data set, the system named is HL-60. Put plainly: Cytotoxicity against human HL60 cells after 48 hrs by MTT assay. Type of data set: functional, cell-based. The conditions noted are these: HL-60, 48 h. (Tetrazolium assays rely on reduction of a dye to a coloured formazan, in cell work by metabolically active cells.)
In data set [5] the test system is MDA-MB-231. Put plainly: Cell cycle arrest in human MDA-MB-231 cells assessed as accumulation at G1 phase at 0.5 uM after 48 hrs by flow cytometry analysis. Format: functional, cell-based.
A further data set concerns the target Histone deacetylase. Put plainly: Inhibition of HDAC in human HeLa cell nuclear extract after 30 mins by fluorescence microplate reader. Type of data set: protein assay.
The test system of the next data set is NB-4. Put plainly: Cytotoxicity against human NB4 cells after 48 hrs by MTT assay. The conditions noted are these: NB-4, 48 h. Format: functional, cell-based.
For data set [6], the system named is MDA-MB-231. The data set is described as follows: Cytotoxicity against human MDA-MB-231 cells after 48 hrs by MTT assay. Type of data set: functional, cell-based. The note with it: MDA-MB-231, 48 h.
Data set [7] relates to MDA-MB-231. The data set is described as follows: Antitumor activity against human MDA-MB-231 cells xenografted in athymic nude mouse assessed as tumor growth inhibition at 90 mg/kg, ip qd for 21 days. Format: functional. The note with it: route intraperitoneal. Background: In xenograft studies the graft and the host belong to different species.
The next data set concerns HeLa. The data set is described as follows: Cytotoxicity against human HeLa cells after 48 hrs by MTT assay. Format: functional, cell-based.
Data set [8] relates to Mus musculus. Put plainly: Toxicity in human MDA-MB-231 cells xenografted athymic nude mouse assessed as change in body weight at 90 mg/kg, ip qd for 21 days. Type of data set: organism-based. Details: dose 90 mg/kg, route intraperitoneal. The conditions noted are these: in vivo, 504 h.
In data set [9] the test system is Mus musculus. The data set is described as follows: Toxicity in human MDA-MB-231 cells xenografted athymic nude mouse assessed as signs of toxicity at 90 mg/kg, ip qd for 21 days. Details: dose 90 mg/kg, route intraperitoneal. The note with it: in vivo, 504 h. Type of data set: organism-based.
Data set [10] is described as follows: Cytotoxicity against human fibroblasts after 48 hrs by MTT assay. Type of data set: cell-based. The conditions noted are these: fibroblast. An outline of the steps:
(§1)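 Cells kept in RPMI1640 with 10% FBS, 37 °C, 5% CO₂; seeded day before dosing, grown ≥4 h, treated with a concentration series for 48 h. MTT 0.5% solution added, 4 h further; formazan dissolved in DMSO 15 min, absorbance at 570 nm. Mean of three experiments.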

Another data set relates to A549. Put plainly: Cytotoxicity against human A549 cells after 48 hrs by MTT assay. Type of data set: functional, cell-based. The note with it: A549, 48 h. In a few lines:
as §1

Regarding `CC[C@H](C)[C@@H](CN1Cc2cc(OCC(=O)NO)ccc2C[C@H]1C(=O)Nc1ccc(OC)cc1)NC(=O)OC(C)(C)C`, the outcome in the data set with MDA-MB-231 [1], in the data set with MDA-MB-231 [2] and in the data set with MDA-MB-231 [5] was Active. Also, the IC50 – broadly, the midpoint of a concentration-inhibition curve – against Histone deacetylase 8 stood at 0.263 µM; with K562 it was 7 µM; in data set [3], 0.094 µM; in data set [4], 7.2 µM; in the data set with HL-60, 42.7 µM; at Histone deacetylase, 0.447 µM. Also, the half-inhibitory concentration (IC50) in the data set on NB-4 came to 3.87 µM; in the data set on MDA-MB-231 [6] it was 2.2 µM; with HeLa, 29.2 µM. The T/C (usually the ratio of treated to control) in the data set on MDA-MB-231 [7] stood at 47%.
Turning to `CC[C@H](C)[C@H](NC(=O)OC(C)(C)C)C(=O)N1Cc2cc(OCC(=O)NO)ccc2C[C@H]1C(=O)Nc1ccc(OC)cc1`, the outcome in the data set with MDA-MB-231 [1], in the data set with MDA-MB-231 [2] and in the data set with MDA-MB-231 [5] was Active. For the same molecule, the half-inhibitory concentration (IC50) on Histone deacetylase 8 is 0.139 µM; in the data set with K562 it was 1.47 µM; in data set [3], 0.047 µM; in data set [4], 5 µM; with HL-60, 47.6 µM; at Histone deacetylase, 0.058 µM. Besides, the IC50 in the data set on NB-4 came out at 1.5 µM; in the data set on MDA-MB-231 [6] it was 0.79 µM; with HeLa it was 37.1 µM; in the data set on A549 it was 0.94 µM. The Activity entry with Mus musculus [8] is listed as “Non-toxic”; with Mus musculus [9] it was “Non-toxic”; in data set [10] it was “Toxic”. For the same molecule, the T/C in the data set with MDA-MB-231 [7] is 63%.
In the case of `CC[C@H](C)[C@@H](CN1Cc2cc(OCC(=O)NO)ccc2C[C@H]1C(=O)Nc1ccc(OC)cc1)NC(=O)CC(C)(C)C`, the outcome in the data set on MDA-MB-231 [1] was Active. Further, the IC50 turned out to be 0.333 µM against Histone deacetylase 8; 10 µM in the data set with K562; 0.158 µM in [3]; 25.7 µM with HL-60; 0.297 µM at Histone deacetylase; 5.57 µM in the data set with NB-4. The IC50 amounted to 2.54 µM with MDA-MB-231 [6] and 63.5 µM in the data set with HeLa. Besides, the T/C in the data set with MDA-MB-231 [7] is recorded as 87%.
`O=C(CCCCCCC(=O)Nc1ccccc1)NO` [VORINOSTAT]: the result with MDA-MB-231 [1] was Active. Further, the Activity entry with Mus musculus [8] and in the data set with Mus musculus [9] was “Non-toxic” in each case. For the same molecule, 0.74 µM corresponded to half-maximal inhibition in the data set on A549 (IC50).
